Laboratory results: ChEMBL document CHEMBL3351639, “Fluorinated analogues of marsanidine, a highly α2-AR/imidazoline I1 binding site-selective hypotensive agent. Synthesis and biological activities” (Eur J Med Chem, 2014)

How the values were obtained:
Rattus norvegicus [1] = test: Hypertensive activity in anesthetized Wistar rat assessed as time required for maximal increase in mean arterial blood pressure at 0.1 mg/kg, iv measured during 60 mins post dose; type: organism-based; parameters: dose 0.1 mg/kg, route intravenous; conditions: in vivo, 1 h
How it was run: (§1)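 Male Wistar rats (200–290 g) anaesthetized with thiopental 70 mg/kg i.p., maintained at 30 µg/kg/min; body temperature 36–37 °C. Carotid catheter recorded MAP and HR; jugular catheter for infusion. After 40 min of saline/thiopental infusion (1.2 ml/h), 0.1 mg/kg given as i.v. bolus (time 0). Signals sampled at 100 Hz. Maximal change from time 0 over 60 min, and its time, recorded. Saline vehicle control; n = 4–5.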

Rattus norvegicus [2] = test: Cardiovascular activity in anesthetized Wistar rat assessed as maximal reduction in heart rate at 0.1 mg/kg, iv measured during 60 mins post dose; type: functional; how it was run: as §1
Rattus norvegicus [3] = test: Hypotensive activity in anesthetized Wistar rat assessed as time required for maximal reduction in mean arterial blood pressure at 0.1 mg/kg, iv; type: functional; how it was run: as §1
[4] = molecular target: T1, Adrenergic receptor alpha-1 (Rattus norvegicus, UniProt P15823+P23944+P43140); test: Displacement of [3H]prazosin from alpha1-adrenoceptor in Sprague-Dawley rat brain membranes after 45 mins by liquid scintillation counting; type: cell membranes, Membrane
T1 sequence (P15823 whole entry): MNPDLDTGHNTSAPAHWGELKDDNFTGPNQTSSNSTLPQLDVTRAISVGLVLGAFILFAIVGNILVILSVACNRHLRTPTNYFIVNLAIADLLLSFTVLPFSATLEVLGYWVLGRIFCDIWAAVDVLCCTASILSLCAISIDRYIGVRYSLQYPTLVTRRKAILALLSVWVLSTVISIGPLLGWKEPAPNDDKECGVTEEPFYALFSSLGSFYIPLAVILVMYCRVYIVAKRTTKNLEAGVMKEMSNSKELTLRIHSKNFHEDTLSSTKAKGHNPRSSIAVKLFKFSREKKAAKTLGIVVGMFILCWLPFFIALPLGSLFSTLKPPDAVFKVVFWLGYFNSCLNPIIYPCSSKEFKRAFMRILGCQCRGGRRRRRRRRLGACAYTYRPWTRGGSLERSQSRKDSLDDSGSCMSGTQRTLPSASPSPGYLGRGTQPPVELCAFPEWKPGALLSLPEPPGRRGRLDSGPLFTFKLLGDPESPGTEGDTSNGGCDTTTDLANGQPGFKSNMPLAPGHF
T1 sequence (P23944 whole entry): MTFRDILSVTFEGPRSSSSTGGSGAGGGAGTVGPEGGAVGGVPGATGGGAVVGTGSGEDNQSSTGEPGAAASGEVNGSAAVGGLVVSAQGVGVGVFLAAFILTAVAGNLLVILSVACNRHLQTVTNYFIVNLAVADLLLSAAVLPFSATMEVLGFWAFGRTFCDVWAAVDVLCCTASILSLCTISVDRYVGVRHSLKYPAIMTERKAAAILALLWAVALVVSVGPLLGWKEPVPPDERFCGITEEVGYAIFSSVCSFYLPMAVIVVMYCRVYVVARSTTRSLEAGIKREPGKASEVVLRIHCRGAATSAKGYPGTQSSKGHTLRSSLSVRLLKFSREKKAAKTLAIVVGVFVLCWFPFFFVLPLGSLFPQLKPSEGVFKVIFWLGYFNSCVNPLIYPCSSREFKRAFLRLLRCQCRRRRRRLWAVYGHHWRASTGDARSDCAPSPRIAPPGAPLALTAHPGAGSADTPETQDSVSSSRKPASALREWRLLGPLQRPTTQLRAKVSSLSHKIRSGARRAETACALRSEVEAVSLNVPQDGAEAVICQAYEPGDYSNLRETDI
T1 sequence (P43140 whole entry): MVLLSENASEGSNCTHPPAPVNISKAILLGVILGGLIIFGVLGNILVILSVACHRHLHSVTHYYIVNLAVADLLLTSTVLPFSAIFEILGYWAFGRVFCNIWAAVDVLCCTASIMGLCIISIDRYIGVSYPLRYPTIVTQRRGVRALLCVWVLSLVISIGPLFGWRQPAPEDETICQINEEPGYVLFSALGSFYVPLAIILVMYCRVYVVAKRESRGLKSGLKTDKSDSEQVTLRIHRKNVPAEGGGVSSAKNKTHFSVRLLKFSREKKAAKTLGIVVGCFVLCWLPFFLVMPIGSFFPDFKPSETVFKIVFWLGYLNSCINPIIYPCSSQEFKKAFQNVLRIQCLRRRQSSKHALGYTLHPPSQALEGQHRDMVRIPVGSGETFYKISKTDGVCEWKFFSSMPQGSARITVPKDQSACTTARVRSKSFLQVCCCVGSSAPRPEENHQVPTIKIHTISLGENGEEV
How it was run: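 Crude P2 membranes from brains of male Sprague-Dawley rats (250–280 g), 0.2–0.3 mg protein. Radioligand 1 nM [3H]RX821002 (α2) or [3H]prazosin (α1); 11 concentrations of compound, 0.1 nM–100 µM. Non-specific binding: 10 µM rauwolscine (α2) or 10 µM phenylephrine (α1). Triplicate incubation, RT, 45 min. PEI-soaked glass-fibre filtration, then scintillation counting. Ki by Cheng-Prusoff; 3–4 experiments, or one for low-affinity compounds.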

[5] = Displacement of […] from imidazoline I2 receptor in Sprague-Dawley rat kidney membranes after 45 mins by liquid scintillation counting; type: cell membranes, Membrane
Nischarin = Nischarin (Rattus norvegicus, UniProt Q4G017); test: Displacement of […] from imidazoline I1 receptor in Sprague-Dawley rat kidney membranes after 45 mins by liquid scintillation counting; type: cell membranes, Membrane
Nischarin, sequence (Q4G017 whole entry): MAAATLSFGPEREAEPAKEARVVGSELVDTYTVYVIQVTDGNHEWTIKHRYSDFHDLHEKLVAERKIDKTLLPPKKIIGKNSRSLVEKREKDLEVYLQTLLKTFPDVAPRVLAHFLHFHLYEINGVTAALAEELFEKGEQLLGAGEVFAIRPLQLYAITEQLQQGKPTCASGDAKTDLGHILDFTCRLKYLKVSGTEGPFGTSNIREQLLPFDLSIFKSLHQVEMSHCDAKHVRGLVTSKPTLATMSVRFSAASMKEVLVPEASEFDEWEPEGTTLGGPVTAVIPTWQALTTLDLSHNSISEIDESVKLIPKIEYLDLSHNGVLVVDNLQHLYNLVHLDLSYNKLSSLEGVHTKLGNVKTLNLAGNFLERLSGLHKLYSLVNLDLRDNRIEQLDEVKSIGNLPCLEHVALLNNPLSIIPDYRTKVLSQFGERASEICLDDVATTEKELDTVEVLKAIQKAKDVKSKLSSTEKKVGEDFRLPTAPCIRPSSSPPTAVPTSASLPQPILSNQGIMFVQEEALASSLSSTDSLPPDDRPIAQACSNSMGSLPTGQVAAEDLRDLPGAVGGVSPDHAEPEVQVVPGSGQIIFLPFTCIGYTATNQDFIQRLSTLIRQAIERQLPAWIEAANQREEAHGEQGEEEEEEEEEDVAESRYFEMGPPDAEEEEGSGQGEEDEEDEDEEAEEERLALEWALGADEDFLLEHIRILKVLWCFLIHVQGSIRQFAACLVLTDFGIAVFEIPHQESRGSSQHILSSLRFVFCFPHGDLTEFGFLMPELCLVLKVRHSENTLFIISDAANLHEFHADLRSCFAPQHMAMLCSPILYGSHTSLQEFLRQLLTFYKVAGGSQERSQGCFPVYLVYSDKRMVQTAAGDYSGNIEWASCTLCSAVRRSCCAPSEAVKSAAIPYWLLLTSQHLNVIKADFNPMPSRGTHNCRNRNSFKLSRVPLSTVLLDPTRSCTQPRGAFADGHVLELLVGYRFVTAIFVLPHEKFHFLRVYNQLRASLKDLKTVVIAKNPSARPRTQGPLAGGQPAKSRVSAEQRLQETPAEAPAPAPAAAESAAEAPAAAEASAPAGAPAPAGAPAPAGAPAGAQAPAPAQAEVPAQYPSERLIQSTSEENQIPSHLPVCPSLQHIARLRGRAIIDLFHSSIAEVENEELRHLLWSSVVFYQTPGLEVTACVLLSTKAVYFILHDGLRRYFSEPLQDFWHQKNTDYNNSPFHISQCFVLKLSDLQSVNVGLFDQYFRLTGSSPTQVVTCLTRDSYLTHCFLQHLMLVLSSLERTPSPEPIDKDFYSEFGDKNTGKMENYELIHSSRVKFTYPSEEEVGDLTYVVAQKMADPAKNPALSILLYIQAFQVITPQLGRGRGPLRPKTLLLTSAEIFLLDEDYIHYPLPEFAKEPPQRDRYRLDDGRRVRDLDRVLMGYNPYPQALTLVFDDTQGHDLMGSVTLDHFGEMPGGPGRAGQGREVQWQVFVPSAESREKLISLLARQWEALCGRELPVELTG

| SMILES | Time (Rattus norvegicus [1]) [min] | Activity (Rattus norvegicus [2]) [bpm] | Time (Rattus norvegicus [3]) [min] | Ki [4] [nM] | Ki [5] [nM] | IC50 (Nischarin) [nM] |
| --- | --- | --- | --- | --- | --- | --- |
| Fc1ccc2cnn(CC3=NCCN3)c2c1 | 4 | 52 | 36 | 518.3 | 8.19 | 33500 |
| Fc1ccc2c(cnn2N=C2NCCN2)c1 | 2 | 61 | 11 | 2320 | 5700 | 91.6 |
| Fc1cccc2cnn(N=C3NCCN3)c12 | 4 | 128 | 33 | 1625 | 349000 | 7740 |
| Fc1ccc2c(cnn2CC2=NCCN2)c1 | 2 | 12 | 40 | 476.3 | 10.4 | 2420 |
| Fc1ccc2cnn(N=C3NCCN3)c2c1 | 3 | 118 | 35 | 918.3 | 22000 | 20700 |
